# According to ChEMBL document CHEMBL5712082, “PRMT5-mediated regulation of developmental myelination” (Nat Commun, 2018):
# Activity calls are given as the source filed them. The calls are words filed in the database; no cut-off is given here.
# How the values were obtained:
# [1] = biological target: Protein arginine N-methyltransferase 5 (Mus musculus) (UniProt Q8CIG8); experiment: Inhibition of PRMT5 in mouse oligodendrocyte progenitor cells assessed as decreased in number of differentiating cells in presence of 0.2 uM KAT inhibitor NU-9056 after 24 to 48 hrs by CNP and MBP staining based assay; conditions: Oligodendrocyte progenitor cell, time 24-48 hrs
# Protein arginine N-methyltransferase 5 (Mus musculus), sequence (Q8CIG8 whole entry): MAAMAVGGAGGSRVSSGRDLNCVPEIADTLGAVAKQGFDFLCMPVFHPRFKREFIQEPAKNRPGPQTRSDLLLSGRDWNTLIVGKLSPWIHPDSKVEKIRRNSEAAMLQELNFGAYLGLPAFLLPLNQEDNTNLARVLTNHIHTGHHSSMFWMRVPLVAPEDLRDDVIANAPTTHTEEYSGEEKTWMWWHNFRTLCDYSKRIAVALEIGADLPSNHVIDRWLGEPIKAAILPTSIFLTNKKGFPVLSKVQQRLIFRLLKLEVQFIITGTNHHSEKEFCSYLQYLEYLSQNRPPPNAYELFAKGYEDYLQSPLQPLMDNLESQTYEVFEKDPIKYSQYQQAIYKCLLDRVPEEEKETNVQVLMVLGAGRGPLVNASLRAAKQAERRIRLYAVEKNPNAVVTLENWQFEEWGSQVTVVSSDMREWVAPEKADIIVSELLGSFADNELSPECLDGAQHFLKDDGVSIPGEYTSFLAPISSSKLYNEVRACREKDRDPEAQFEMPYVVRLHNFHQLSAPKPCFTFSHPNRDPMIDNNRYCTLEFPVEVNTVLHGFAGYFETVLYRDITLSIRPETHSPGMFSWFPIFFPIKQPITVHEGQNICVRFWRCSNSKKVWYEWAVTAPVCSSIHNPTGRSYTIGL
# [2] = biological target: Protein arginine N-methyltransferase 5 (Mus musculus) (UniProt Q8CIG8); experiment: Inhibition of PRMT5 in Trp53fl/fl wild type mouse oligodendrocyte progenitor cells assessed as decreased in number of differentiating cells at 10 nM by cell count assay; format: cell-based
# Method in brief: (§1)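 Primary OPCs from Trp53fl/fl mice (P7 immunopanning for PDGFRα), uninfected, alongside Cre-retrovirus-infected Trp53−/− counterparts. Cultured in SATO medium with PDGF-AA 10 ng/ml + bFGF 20 ng/ml (proliferating) or without growth factors + T3 60 nM (differentiating). Treated ± 10 nM inhibitor, DMSO controls. Cell counts averaged over three biological replicates.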
# [3] = biological target: Protein arginine N-methyltransferase 5 (Mus musculus) (UniProt Q8CIG8); experiment: Inhibition of PRMT5 in mouse oligodendrocyte progenitor cells assessed as decrease in expression of P53-responsive genes ((Mdm2, Cdkn1a, Perp) in presence of 100 uM KAT inhibitor Butyrolactone-3 after 48 hrs by qRT-PCR analysis; format: cell-based; conditions: Oligodendrocyte progenitor cell
# [4] = biological target: Protein arginine N-methyltransferase 5 (Mus musculus) (UniProt Q8CIG8); experiment: Inhibition of PRMT5 in mouse oligodendrocyte progenitor cells assessed as increase in levels of H4K5Ac incubated for 24 to 72 hrs by immunoreactivity based analysis; conditions: Oligodendrocyte progenitor cell, time 24-72 hrs
# Method in brief: (§2)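 Primary OPCs in growth-factor-free chemically defined medium, treated with DMSO or inhibitor over a time course. Fixed cells immunostained for H4R3me2s or H4K5ac. Nuclear pixel intensity measured by confocal imaging in an average of 395 cells per condition, three biological replicates.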
# [5] = Effect on cell proliferation in mouse oligodendrocyte progenitor cells assessed as Ki67+/PDGFRalpha+ cell count measured after 12 to 48 hrs by immunoreactivity based assay; format: toxicity; conditions: time 12-48 hrs
# Method in brief: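 P7 mouse OPCs immunopanned for PDGFRα, kept proliferating in SATO medium with PDGF-AA and bFGF, then treated with inhibitor or DMSO. Cells fixed in 4% PFA and immunostained for PDGFRα and KI67. Double-positive (KI67+ PDGFRα+) cells counted by confocal imaging from three biological replicates.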
# [6] = biological target: Protein arginine N-methyltransferase 5 (Mus musculus) (UniProt Q8CIG8); experiment: Inhibition of PRMT5 in mouse oligodendrocyte progenitor cells assessed as decrease in levels of H4R3me2s in presence of 100 uM KAT inhibitor Butyrolactone-3 after 24 to 48 hrs by immunoreactivity based analysis; conditions: Oligodendrocyte progenitor cell, time 24-48 hrs
# [7] = Effect on cell proliferation in Trp53fl/fl wild type mouse oligodendrocyte progenitor cells at 10 nM by cell count assay; format: toxicity, cell-based; conditions: 0.01 µM; method in brief: as §1
# [8] = biological target: Protein arginine N-methyltransferase 5 (Mus musculus) (UniProt Q8CIG8); experiment: Inhibition of PRMT5 in mouse oligodendrocyte progenitor cells assessed as decrease in levels of H4R3me2s at 10 nM incubated for 24 to 72 hrs by Western blot analysis; format: cell-based; conditions: Oligodendrocyte progenitor cell, time 24-72 hrs
# [9] = biological target: Protein arginine N-methyltransferase 5 (Mus musculus) (UniProt Q8CIG8); experiment: Inhibition of PRMT5 in mouse oligodendrocyte progenitor cells assessed as decrease in levels of H4R3me2s incubated for 24 to 72 hrs by immunoreactivity based analysis; conditions: Oligodendrocyte progenitor cell, time 24-72 hrs; method in brief: as §2
# [10] = biological target: Protein arginine N-methyltransferase 5 (Mus musculus) (UniProt Q8CIG8); experiment: Inhibition of PRMT5 in mouse oligodendrocyte progenitor cells assessed as decrease in expression of P53-responsive genes ((Mdm2, Cdkn1a, Perp) after 48 hrs by qRT-PCR analysis; format: cell-based; conditions: Oligodendrocyte progenitor cell
# [11] = biological target: Protein arginine N-methyltransferase 5 (Mus musculus) (UniProt Q8CIG8); experiment: Inhibition of PRMT5 in Trp53-/- mouse oligodendrocyte progenitor cells assessed as reduction of the number of cleaved caspase--3-positive CNP+ cells in differentiating OPCs; format: cell-based; conditions: Oligodendrocyte progenitor cell
# Method in brief: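 Trp53−/− OPCs (Trp53fl/fl OPCs infected with Cre retrovirus) and Trp53fl/fl OPCs held in differentiating conditions (no growth factors, 60 nM T3) with or without 10 nM inhibitor. Immunostained for CNP and cleaved caspase-3 with DAPI. CNP+/DAPI+ ratio and cleaved caspase-3 intensity from three biological replicates, expressed relative to untreated cells of the same genotype.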
# [12] = biological target: Protein arginine N-methyltransferase 5 (Mus musculus) (UniProt Q8CIG8); experiment: Inhibition of PRMT5 in mouse oligodendrocyte progenitor cells assessed as decrease in levels of H4R3me2s in presence of 0.2 uM KAT inhibitor NU-9056 after 24 to 48 hrs by immunoreactivity based analysis; conditions: Oligodendrocyte progenitor cell, time 24-48 hrs
# [13] = biological target: Protein arginine N-methyltransferase 5 (Mus musculus) (UniProt Q8CIG8); experiment: Inhibition of PRMT5 in mouse oligodendrocyte progenitor cells assessed as decrease in expression of P53-responsive genes ((Mdm2, Cdkn1a, Perp) in presence of 0.2 uM KAT inhibitor NU-9056 after 48 hrs by qRT-PCR analysis; format: cell-based; conditions: Oligodendrocyte progenitor cell
# [14] = biological target: Protein arginine N-methyltransferase 5 (Mus musculus) (UniProt Q8CIG8); experiment: Inhibition of PRMT5 in mouse oligodendrocyte progenitor cells assessed as decreased in number of differentiating cells in presence of 100 uM KAT inhibitor Butyrolactone-3 after 24 to 48 hrs by CNP and MBP staining based assay; conditions: Oligodendrocyte progenitor cell, time 24-48 hrs
# [15] = biological target: Protein arginine N-methyltransferase 5 (Mus musculus) (UniProt Q8CIG8); experiment: Inhibition of PRMT5 in mouse oligodendrocyte progenitor cells assessed as increase in levels of H4K5Ac at 10 nM incubated for 24 to 72 hrs by Western blot analysis; format: cell-based; conditions: Oligodendrocyte progenitor cell, time 24-72 hrs
# [16] = tested on: Oligodendrocyte progenitor cell; experiment: Inhibition of HDAC in mouse oligodendrocyte progenitor cells assessed as decreased in number of differentiating cells at 20 nM after 24 to 48 hrs by CNP and MBP staining based assay; conditions: time 24-48 hrs
inhibition [1],inhibition [2],inhibition [3],inhibition [4],inhibition [6],inhibition [8],inhibition [9],inhibition [10],inhibition [11],inhibition [12],inhibition [13],inhibition [14],inhibition [15],Compound,Activity [5],Activity [7],inhibition [16]
inactive,Active,inactive,Active,inactive,Active,Active,Active,Active,inactive,inactive,inactive,Active,O=C(NC[C@H](O)CN1CCc2ccccc2C1)c1ccnc(NC2CCC2)c1,Non-Toxic,Toxic,
,,,,,,,,,,,,,CC(/C=C/C(=O)NO)=C\[C@@H](C)C(=O)c1ccc(N(C)C)cc1,,,Active
